In series [1] the target is T1, Gastric inhibitory polypeptide receptor (Homo sapiens, UniProt P48546).
T1 sequence (P48546 whole entry): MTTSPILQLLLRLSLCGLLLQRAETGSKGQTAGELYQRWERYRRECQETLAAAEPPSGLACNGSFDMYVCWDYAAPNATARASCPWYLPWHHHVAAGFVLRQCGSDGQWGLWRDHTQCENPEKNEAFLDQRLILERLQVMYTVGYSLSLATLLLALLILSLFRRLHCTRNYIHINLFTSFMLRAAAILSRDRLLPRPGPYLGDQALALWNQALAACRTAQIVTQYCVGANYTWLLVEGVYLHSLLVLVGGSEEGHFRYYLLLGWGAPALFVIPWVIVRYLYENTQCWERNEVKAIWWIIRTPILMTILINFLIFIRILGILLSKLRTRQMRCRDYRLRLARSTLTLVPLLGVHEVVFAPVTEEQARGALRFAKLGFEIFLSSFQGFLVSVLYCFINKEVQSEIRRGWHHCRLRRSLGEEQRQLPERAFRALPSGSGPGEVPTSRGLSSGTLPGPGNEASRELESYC
Briefly: Displacement of [125I]porcine GIP from human recombinant GIPR receptor expressed in BHK cells by scintillation proximity assay. The format is cell-based.

For series [2], the target named is T2, Glucagon receptor (Homo sapiens, UniProt P47871). Briefly: Displacement of [125I]porcine glucagon from human recombinant glucagon receptor expressed in BHK cells by scintillation proximity assay. Type of series: cell-based.
In series [3] the target is T2, Glucagon receptor. Briefly: Binding affinity to human recombinant glucagon receptor expressed in BHK cells by membrane filter assay. The format is cell-based.
Series [4] deals with T1, Gastric inhibitory polypeptide receptor. As to the kind of experiment: Binding affinity to human recombinant GIPR expressed in BHK cells by membrane filter assay. The format is cell-based.
In series [5] the target is Glucagon receptor (Rattus norvegicus, UniProt P30082). As to the kind of experiment: Binding affinity to glucagon receptor in rat liver membrane by membrane filter assay. The format is cell membranes.
The target of series [6] is Glucagon receptor (Mus musculus, UniProt Q61606). As to the kind of experiment: Binding affinity to glucagon receptor in mouse liver membrane by membrane filter assay. The format is cell membranes.
The nature of series [7]: Binding affinity to glucagon receptor in rabbit liver membrane by membrane filter assay. The format is cell membranes, Oryctolagus cuniculus.
Series [8] can be described thus: Binding affinity to glucagon receptor in pig liver membrane by membrane filter assay. The format is cell membranes, Sus scrofa.
Series [9] in a line: Binding affinity to glucagon receptor in dog liver membrane by membrane filter assay. Type of series: cell membranes, Canis lupus familiaris.
A short description of series [10]: Binding affinity to glucagon receptor in monkey liver membrane by membrane filter assay. Type of series: cell membranes, Macaca mulatta.
Series [11] concerns Hepatocyte. As to the kind of experiment: Inhibition of glucagon-stimulated glucose production in human primary hepatocytes preincubated for 10 mins before glucagon addition by NADH-linked hexokinase assay. The format is functional, cell-based. In outline:
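Cultured primary human hepatocytes were preincubated with compound for 10 min, then glycogenolysis was induced with 5 nM glucagon for 60 min. Glucose in the medium was measured against basal glycogenolysis. Albumin was present in the assay medium. IC50 was calculated from four experiments, mean ± SEM.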

The subject of series [12] is Hepatocyte. As to the kind of experiment: Inhibition of glucagon-stimulated glucose production in rat primary hepatocytes. Type of series: functional, cell-based.
Series [13] is described as follows: Half life in fasted Sprague-Dawley rat plasma at 1.60 mg/kg, iv by HTLC-MS/MS analysis. The format is ADME, organism-based. Set-up: dose 1.6 mg/kg, route intravenous. To be noted: 1.6 mg/kg. In outline:
(§1)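 Rats were dosed intravenously and perorally in separate arms, and plasma concentration-time profiles were obtained. Half-life was taken from the iv arm. Clearance, oral bioavailability, Cmax and Tmax were derived from the profiles.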

A short description of series [14]: Oral bioavailability in fasted Sprague-Dawley rat at 3.25 mg/kg by HTLC-MS/MS analysis. The format is ADME, organism-based. To be noted: in vivo. In outline:
(§2)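 Separate intravenous and peroral dosing arms per compound, with plasma concentration followed against time. Oral bioavailability (F_po) is reported per compound together with the intravenous half-life and clearance. The dose used for each arm is listed per compound.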

Series [15] can be described thus: Clearance in fasted Sprague-Dawley rat at 1.60 mg/kg, iv and 3.25 mg/kg, po by HTLC-MS/MS analysis. The format is ADME, organism-based. To be noted: in vivo, 1.6 mg/kg. In outline: as §1
Series [16] can be described thus: Cmax in fasted Sprague-Dawley rat at 1.60 mg/kg, iv and 3.25 mg/kg, po by HTLC-MS/MS analysis. Type of series: ADME, organism-based. To be noted: in vivo. In outline: as §1
The nature of series [17]: Tmax in fasted Sprague-Dawley rat at 1.60 mg/kg, iv and 3.25 mg/kg, po by HTLC-MS/MS analysis. Type of series: ADME, organism-based. To be noted: in vivo. In outline:
(§3)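 Plasma concentration–time profiles were recorded after separate intravenous and peroral dosing at the per-compound doses listed. T_max is reported in min alongside C_max (ng/mL), intravenous half-life and clearance ((mL/min)/kg).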

Series [18] is described as follows: Half life in fasted Beagle dog at 0.25 mg/kg, iv. The format is ADME, organism-based, Canis lupus familiaris. More on the design: dose 0.25 mg/kg, route intravenous. To be noted: in vivo. In outline:
(§4)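 Dogs were dosed at 0.25 mg/kg iv and 0.5 mg/kg po, and plasma concentration was followed over time. Half-life came from the iv arm; clearance, Cmax and Tmax were also derived.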

Series [19] in a line: Oral bioavailability in fasted Beagle dog at 0.5 mg/kg. The format is ADME, organism-based, Canis lupus familiaris. The conditions noted are these: in vivo. In outline: as §2
Series [20] can be described thus: Clearance in fasted Beagle dog at 0.25 mg/kg, iv and 0.5 mg/kg, po. Type of series: ADME, organism-based, Canis lupus familiaris. The conditions noted are these: in vivo. In outline: as §4
A short description of series [21]: Cmax in fasted Beagle dog at 0.25 mg/kg, iv and 0.5 mg/kg, po. The format is ADME, organism-based, Canis lupus familiaris. To be noted: in vivo. In outline:
as §4

A short description of series [22]: Tmax in fasted Beagle dog at 0.25 mg/kg, iv and 0.5 mg/kg, po. The format is ADME, organism-based, Canis lupus familiaris. The conditions noted are these: in vivo. In outline:
as §3

For series [23], the species on record is Homo sapiens. Briefly: Selectivity ratio of IC50 for human recombinant glucagon receptor to IC50 for human recombinant GIPR. In outline: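 Competition binding of compounds to recombinant human glucagon and GIP receptors on BHK cell membranes, run in parallel as a scintillation proximity assay and, for selected compounds, as a membrane filtration assay.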

The species entered for series [24] is Homo sapiens. Briefly: Selectivity for human recombinant glucagon receptor over human GLP1R.
Series [25] can be described thus: Half life in fasted Sprague-Dawley rat plasma at 1.66 mg/kg, iv by HTLC-MS/MS analysis. Type of series: ADME, organism-based. Set-up: dose 1.66 mg/kg, route intravenous. In outline: as §1
The nature of series [26]: Oral bioavailability in fasted Sprague-Dawley rat at 3 mg/kg by HTLC-MS/MS analysis. Type of series: ADME, organism-based. To be noted: in vivo. In outline:
as §2

Series [27] can be described thus: Clearance in fasted Sprague-Dawley rat at 1.66 mg/kg, iv and 3 mg/kg, po. Type of series: ADME, organism-based. The conditions noted are these: in vivo. In outline:
as §1

Series [28] is described as follows: Cmax in fasted Sprague-Dawley rat at 1.66mg/kg, iv and 3 mg/kg, po. More on the design: dose 3 mg/kg, route oral. The format is ADME, organism-based. The conditions noted are these: in vivo. In outline:
as §1

A short description of series [29]: Tmax in fasted Sprague-Dawley rat at 1.6mg/kg, iv and 3 mg/kg, po. Type of series: ADME, organism-based. More on the design: dose 3 mg/kg, route oral. To be noted: in vivo. In outline: as §3

Activity calls are given as the source filed them. The calls are words filed in the database; no cut-off is given here. A value given as a limit tells only on which side of the number the result lay.

T2 sequence (P47871 whole entry): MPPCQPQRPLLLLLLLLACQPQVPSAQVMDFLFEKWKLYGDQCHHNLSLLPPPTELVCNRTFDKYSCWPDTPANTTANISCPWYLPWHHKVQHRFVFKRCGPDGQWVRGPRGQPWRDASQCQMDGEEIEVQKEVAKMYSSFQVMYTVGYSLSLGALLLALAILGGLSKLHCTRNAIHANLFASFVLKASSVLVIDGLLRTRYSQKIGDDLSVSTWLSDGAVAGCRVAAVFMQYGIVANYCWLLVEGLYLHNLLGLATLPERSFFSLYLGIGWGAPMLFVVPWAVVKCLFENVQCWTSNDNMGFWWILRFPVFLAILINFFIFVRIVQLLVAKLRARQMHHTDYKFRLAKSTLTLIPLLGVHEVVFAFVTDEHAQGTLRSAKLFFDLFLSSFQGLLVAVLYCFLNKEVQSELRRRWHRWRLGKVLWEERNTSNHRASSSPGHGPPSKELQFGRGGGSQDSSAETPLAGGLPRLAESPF
Glucagon receptor (Rattus norvegicus, UniProt P30082), sequence (P30082 whole entry): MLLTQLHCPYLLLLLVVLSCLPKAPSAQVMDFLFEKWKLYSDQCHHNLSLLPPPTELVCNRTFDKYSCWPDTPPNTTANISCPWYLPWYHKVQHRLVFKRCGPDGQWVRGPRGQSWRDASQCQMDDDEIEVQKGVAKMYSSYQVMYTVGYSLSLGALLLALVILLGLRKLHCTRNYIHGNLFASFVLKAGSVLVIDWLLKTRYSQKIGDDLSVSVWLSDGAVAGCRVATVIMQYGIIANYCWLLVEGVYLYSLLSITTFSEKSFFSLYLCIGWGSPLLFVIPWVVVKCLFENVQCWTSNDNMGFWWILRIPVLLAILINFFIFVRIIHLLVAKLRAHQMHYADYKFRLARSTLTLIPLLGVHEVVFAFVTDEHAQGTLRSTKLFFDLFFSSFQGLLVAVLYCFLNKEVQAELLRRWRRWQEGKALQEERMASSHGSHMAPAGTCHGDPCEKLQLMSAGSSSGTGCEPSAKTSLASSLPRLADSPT
Glucagon receptor (Mus musculus, UniProt Q61606), sequence (Q61606 whole entry): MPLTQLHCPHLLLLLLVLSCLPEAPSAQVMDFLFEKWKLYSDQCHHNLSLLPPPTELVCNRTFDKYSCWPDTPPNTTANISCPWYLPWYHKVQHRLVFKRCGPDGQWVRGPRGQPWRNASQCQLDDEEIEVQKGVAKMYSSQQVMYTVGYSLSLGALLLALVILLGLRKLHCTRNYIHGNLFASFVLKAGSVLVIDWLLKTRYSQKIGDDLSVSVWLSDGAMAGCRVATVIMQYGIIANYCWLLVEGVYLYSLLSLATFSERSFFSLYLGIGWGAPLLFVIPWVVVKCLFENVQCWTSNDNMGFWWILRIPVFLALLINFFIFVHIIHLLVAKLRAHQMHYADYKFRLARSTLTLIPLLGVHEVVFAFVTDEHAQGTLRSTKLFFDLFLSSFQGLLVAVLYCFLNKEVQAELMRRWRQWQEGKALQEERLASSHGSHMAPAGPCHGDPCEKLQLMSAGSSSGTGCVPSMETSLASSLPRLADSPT

Regarding `O=C(O)CCNC(=O)c1ccc(CN(c2ccc(Cl)cc2)c2nc(-c3ccc(C(F)(F)F)cc3)cs2)cc1`, the IC50 was found to be 0.649 µM in series [1]; 0.076 µM at Glucagon receptor [2]; 0.053 µM on Glucagon receptor [3]; 0.41 µM in series [4]; 1.4 µM on Glucagon receptor [5]; 0.372 µM at Glucagon receptor [6]. In addition, the IC50 in series [7] turned out to be 0.943 µM; in series [8] it was 4 µM; in series [9], 0.068 µM; in [10], 0.051 µM; in the series on Hepatocyte [11] it was 2.7 µM. For the same compound, the inhibition result with Hepatocyte [12] is “inactive”. Also, the values for the half-life in [13] and in [18] were 2.25 h and 1.33 h, respectively. Moreover, the results for the bioavailability in series [14] and in [19] were 13% and 16%, respectively. In addition, the clearance was determined as 0.3 L/h/kg in series [15] and 0.28 L/h/kg in series [20]. Moreover, the results for the Cmax in [16] and in series [21] were 0.216 µg/mL and 0.12 µg/mL, respectively. Also, the Tmax is 1.5 h in series [17] and 1.75 h in series [22]. Moreover, the fold change (FC) is 5 in the series listed under Homo sapiens [23] and over 50 in the series filed under Homo sapiens [24].
As to `O=C(O)CCNC(=O)c1ccc(N(Cc2ccc3c(c2)Cc2ccccc2-3)c2nc(-c3ccc(OC(F)(F)F)cc3)cs2)cc1`, the IC50 in series [1] worked out at 0.732 µM; on Glucagon receptor [2], 0.081 µM. The compound further yielded a half-life in [25] of 0.767 h. The compound further yielded a bioavailability in series [26] of 13%. This compound also had a clearance in series [27] of 1.86 L/h/kg. The peak level in series [28] (Cmax) was 0.082 µg/mL. In addition, the Tmax in [29] was 1.5 h. The fold change (FC) in the series filed under Homo sapiens [23] is 5; in the series listed under Homo sapiens [24] it was over 50.
With `O=C(O)CCNC(=O)c1ccc(N(Cc2ccc3c(c2)Cc2ccccc2-3)c2nc(-c3ccc(C(F)(F)F)cc3)cs2)cc1`, the IC50 in series [1] came out at 0.645 µM; on Glucagon receptor [2], 0.078 µM. Also, in series [25], the half-life was 0.667 h. In addition, the bioavailability in series [26] stood at 13%. In series [27], this compound displayed a clearance of 1.86 L/h/kg. The Cmax in [28] was 0.093 µg/mL. Also, in [29], the Tmax was 1.5 h. The figures for the fold change (FC) in the series listed under Homo sapiens [23] and in the series listed under Homo sapiens [24] were 5 and over 50, respectively.

Source of the values: ChEMBL document CHEMBL1138494, “Human glucagon receptor antagonists with thiazole cores. A novel series with superior pharmacokinetic properties” (J Med Chem, 2009).
